# Test results taken from ChEMBL document CHEMBL4396948, “Structure based design of macrocyclic factor XIa inhibitors: Discovery of cyclic P1 linker moieties with improved oral bioavailability” (Bioorg Med Chem Lett, 2019).
# Legend:
# [1] = Half life in human liver microsomes; format: ADME, Microsome
# [2] = Half life in rat liver microsomes; format: ADME, Microsome
# [3] = Permeability from apical to basolateral side in human Caco2 cells; format: ADME, cell-based; details: Caco-2, read-out: permeability
# [4] = AUC in rat; format: ADME; details: in vivo
# Procedure, shortened: (§1)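 Rat PK after iv and po dosing; both routes given in vehicle 70% PG, 20% water, 10% ethanol; compounds dosed either in cassette or discrete format.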
# [5] = Clearance in rat at […], iv or 1.04 mg/kg, po; format: ADME, organism-based; details: in vivo
# [6] = Volume of distribution at steady state in rat at […], iv or 1.04 mg/kg, po; format: ADME, organism-based; details: in vivo, read-out: Vdss
# [7] = Half life in rat at […], iv or 1.04 mg/kg, po; format: ADME, organism-based; details: in vivo
# [8] = Oral bioavailability in rat at 1.04 mg/kg; format: ADME, organism-based; details: in vivo; procedure, shortened: as §1
# [9] = Permeability from basolateral to apical side in human Caco2 cells; format: ADME, cell-based; details: Caco-2, read-out: permeability
# Coagulation factor XI = Coagulation factor XI (Homo sapiens, UniProt P03951); test: Inhibition of activated coagulation factor 11 (unknown origin) assessed as inhibitory constant
# [10] = Clearance in rat at 0.68 mg/kg, iv or 1.36 mg/kg, po; format: ADME, organism-based; details: in vivo; procedure, shortened: as §1
# [11] = Volume of distribution at steady state in rat at 0.68 mg/kg, iv or 1.36 mg/kg, po; format: ADME, organism-based; details: in vivo, read-out: Vdss; procedure, shortened: as §1
# [12] = Half life in rat at 0.68 mg/kg, iv or 1.36 mg/kg, po; format: ADME, organism-based; details: in vivo; procedure, shortened: as §1
# [13] = Oral bioavailability in rat at 1.36 mg/kg; format: ADME, organism-based; details: in vivo; procedure, shortened: as §1
# [14] = Clearance in rat at 0.63 mg/kg, iv or 1.27 mg/kg, po; format: ADME, organism-based; details: in vivo; procedure, shortened: as §1
# [15] = Volume of distribution at steady state in rat at 0.63 mg/kg, iv or 1.27 mg/kg, po; format: ADME, organism-based; details: in vivo, read-out: Vdss; procedure, shortened: as §1
# [16] = Half life in rat at 0.63 mg/kg, iv or 1.27 mg/kg, po; format: ADME, organism-based; details: in vivo
# Procedure, shortened: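 Rat pharmacokinetics with iv and oral dosing; the vehicle for both routes was 70% PG, 20% water and 10% ethanol. Half-life was derived from the plasma profile.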
# [17] = Oral bioavailability in rat at 1.27 mg/kg; format: ADME, organism-based; details: in vivo; procedure, shortened: as §1
# Coagulation factor VII = target: T1, Coagulation factor VII (Homo sapiens, UniProt P08709); test: Inhibition of activated human coagulation factor 7
# T1 sequence (P08709 whole entry): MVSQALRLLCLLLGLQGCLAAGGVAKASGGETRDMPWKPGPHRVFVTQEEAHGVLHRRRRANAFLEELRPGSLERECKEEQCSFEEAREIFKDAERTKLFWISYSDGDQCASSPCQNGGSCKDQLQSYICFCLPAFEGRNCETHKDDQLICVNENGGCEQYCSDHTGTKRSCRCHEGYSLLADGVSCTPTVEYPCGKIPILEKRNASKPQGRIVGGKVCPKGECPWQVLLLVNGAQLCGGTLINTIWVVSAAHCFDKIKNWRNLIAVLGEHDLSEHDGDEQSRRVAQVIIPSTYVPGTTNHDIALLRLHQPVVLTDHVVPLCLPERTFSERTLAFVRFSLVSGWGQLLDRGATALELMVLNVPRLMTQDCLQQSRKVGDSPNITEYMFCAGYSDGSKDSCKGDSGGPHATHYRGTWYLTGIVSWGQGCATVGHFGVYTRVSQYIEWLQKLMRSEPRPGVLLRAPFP
# Coagulation factor IX = Coagulation factor IX (Homo sapiens, UniProt P00740); test: Inhibition of activated human coagulation factor 9
# Coagulation factor X = Coagulation factor X (Homo sapiens, UniProt P00742); test: Inhibition of activated human coagulation factor 10
# Coagulation factor XII = target: T2, Coagulation factor XII (Homo sapiens, UniProt P00748); test: Inhibition of activated human coagulation factor 12
# T2 sequence (P00748 whole entry): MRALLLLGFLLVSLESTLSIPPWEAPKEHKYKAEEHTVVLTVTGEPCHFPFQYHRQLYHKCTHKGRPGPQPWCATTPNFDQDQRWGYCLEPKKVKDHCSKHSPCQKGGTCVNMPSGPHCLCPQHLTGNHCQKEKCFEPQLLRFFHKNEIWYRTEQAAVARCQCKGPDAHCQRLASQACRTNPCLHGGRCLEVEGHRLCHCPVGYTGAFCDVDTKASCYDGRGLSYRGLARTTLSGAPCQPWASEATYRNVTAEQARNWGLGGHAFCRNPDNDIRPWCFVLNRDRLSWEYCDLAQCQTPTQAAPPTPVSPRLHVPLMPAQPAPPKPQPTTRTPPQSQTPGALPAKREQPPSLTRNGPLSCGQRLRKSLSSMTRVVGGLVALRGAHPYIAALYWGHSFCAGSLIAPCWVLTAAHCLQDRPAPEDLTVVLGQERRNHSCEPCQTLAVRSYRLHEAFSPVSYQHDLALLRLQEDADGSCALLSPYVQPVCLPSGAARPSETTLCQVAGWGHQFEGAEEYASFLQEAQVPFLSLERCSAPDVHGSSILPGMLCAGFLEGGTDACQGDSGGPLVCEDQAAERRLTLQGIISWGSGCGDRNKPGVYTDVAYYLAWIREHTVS
# Prothrombin = Prothrombin (Homo sapiens, UniProt P00734); test: Inhibition of human thrombin
# Trypsin = Trypsin (Homo sapiens, UniProt P07477+P07478+P35030); test: Inhibition of human trypsin; format: protein assay
# [18] = target: Vitamin K-dependent protein C (Homo sapiens, UniProt P04070); test: Inhibition of human activated protein C
# Plasminogen = Plasminogen (Homo sapiens, UniProt P00747); test: Inhibition of human plasmin
# [19] = target: Tissue-type plasminogen activator (Homo sapiens, UniProt P00750); test: Inhibition of human TPA
# [20] = target: Urokinase-type plasminogen activator (Homo sapiens, UniProt P00749); test: Inhibition of human urokinase
# [21] = Clearance in rat at 0.79 mg/kg, iv or 1.58 mg/kg, po; format: ADME, organism-based; details: in vivo; procedure, shortened: as §1
# [22] = Volume of distribution at steady state in rat at 0.79 mg/kg, iv or 1.58 mg/kg, po; format: ADME, organism-based; details: in vivo, read-out: Vdss; procedure, shortened: as §1
# [23] = Half life in rat at 0.79 mg/kg, iv or 1.58 mg/kg, po; format: ADME, organism-based; details: in vivo; procedure, shortened: as §1
# [24] = Oral bioavailability in rat at 1.58 mg/kg; format: ADME, organism-based; details: in vivo; procedure, shortened: as §1
# Chain of Coagulation factor XI (P03951 19-387 limits assumed): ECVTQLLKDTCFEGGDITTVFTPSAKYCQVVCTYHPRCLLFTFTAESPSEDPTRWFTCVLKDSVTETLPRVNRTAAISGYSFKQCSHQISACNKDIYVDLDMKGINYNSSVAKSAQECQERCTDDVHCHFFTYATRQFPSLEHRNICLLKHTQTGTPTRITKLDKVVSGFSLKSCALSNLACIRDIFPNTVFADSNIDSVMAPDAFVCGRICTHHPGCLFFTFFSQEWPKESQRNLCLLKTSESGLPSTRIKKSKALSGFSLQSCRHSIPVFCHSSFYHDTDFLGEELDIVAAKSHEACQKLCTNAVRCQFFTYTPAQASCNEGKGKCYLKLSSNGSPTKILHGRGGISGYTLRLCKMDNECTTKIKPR
# Chain of Coagulation factor XI (P03951 388-625 limits assumed): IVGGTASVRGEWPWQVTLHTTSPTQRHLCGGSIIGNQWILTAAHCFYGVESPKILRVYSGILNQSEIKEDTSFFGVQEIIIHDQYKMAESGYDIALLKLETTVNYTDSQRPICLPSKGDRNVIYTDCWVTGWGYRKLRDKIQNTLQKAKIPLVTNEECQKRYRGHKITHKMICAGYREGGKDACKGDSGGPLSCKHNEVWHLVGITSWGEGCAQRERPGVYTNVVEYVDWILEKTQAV
# Chain of Vitamin K-dependent protein C (P04070 43-197 limits assumed): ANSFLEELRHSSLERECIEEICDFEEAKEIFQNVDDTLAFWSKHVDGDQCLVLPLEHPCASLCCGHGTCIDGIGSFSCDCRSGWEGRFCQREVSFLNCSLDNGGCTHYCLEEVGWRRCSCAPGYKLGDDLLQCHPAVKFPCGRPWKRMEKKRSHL
# Chain of Vitamin K-dependent protein C (P04070 212-461 limits assumed): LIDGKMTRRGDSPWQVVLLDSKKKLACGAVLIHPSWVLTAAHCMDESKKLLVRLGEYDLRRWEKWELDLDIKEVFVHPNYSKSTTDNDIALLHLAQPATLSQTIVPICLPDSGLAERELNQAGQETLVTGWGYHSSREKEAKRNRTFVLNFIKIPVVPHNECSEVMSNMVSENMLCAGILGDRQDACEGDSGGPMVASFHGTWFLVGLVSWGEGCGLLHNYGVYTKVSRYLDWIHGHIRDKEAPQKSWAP
# Chain of Coagulation factor X (P00742 41-179 limits assumed): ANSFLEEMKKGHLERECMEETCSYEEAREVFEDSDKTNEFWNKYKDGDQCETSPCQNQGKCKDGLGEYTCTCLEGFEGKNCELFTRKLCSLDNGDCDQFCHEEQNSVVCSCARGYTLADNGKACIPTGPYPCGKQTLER
# Chain of Coagulation factor X (P00742 235-488 limits assumed): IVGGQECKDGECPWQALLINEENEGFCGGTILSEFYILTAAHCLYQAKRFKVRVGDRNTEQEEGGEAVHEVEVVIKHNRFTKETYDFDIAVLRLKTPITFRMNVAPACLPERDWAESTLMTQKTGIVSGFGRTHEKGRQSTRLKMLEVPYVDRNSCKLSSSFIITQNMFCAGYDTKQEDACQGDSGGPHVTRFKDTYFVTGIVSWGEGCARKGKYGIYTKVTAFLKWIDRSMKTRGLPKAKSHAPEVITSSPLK
# Chain of Tissue-type plasminogen activator (P00750 whole entry): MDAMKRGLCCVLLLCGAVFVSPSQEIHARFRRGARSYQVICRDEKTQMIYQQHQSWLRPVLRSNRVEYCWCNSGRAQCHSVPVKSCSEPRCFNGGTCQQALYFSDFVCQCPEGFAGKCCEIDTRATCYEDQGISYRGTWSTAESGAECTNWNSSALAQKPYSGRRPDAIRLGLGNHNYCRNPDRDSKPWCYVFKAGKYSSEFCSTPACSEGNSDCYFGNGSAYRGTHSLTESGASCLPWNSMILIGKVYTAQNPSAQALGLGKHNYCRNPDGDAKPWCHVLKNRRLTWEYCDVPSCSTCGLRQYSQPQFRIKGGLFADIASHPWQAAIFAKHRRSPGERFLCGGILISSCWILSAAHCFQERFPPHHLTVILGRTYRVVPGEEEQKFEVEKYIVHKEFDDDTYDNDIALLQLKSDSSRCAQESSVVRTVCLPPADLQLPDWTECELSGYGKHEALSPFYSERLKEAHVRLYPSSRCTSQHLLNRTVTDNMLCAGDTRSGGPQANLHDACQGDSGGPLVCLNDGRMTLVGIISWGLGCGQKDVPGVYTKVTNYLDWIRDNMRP
# Chain of Plasminogen (P00747 97-580 limits assumed): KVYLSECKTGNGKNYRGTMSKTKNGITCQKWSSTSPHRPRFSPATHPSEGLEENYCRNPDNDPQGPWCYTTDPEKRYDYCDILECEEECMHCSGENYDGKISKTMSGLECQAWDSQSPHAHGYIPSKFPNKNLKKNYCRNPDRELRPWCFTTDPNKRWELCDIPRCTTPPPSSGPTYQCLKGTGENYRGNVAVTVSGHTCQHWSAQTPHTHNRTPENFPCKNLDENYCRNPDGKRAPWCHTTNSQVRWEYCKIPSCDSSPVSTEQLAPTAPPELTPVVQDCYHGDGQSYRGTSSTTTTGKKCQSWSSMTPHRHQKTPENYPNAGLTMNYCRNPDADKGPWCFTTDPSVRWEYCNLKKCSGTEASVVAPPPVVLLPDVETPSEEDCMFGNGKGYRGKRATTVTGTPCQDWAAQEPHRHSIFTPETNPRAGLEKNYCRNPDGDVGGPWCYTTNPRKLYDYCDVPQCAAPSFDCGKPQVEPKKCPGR
# Chain of Plasminogen (P00747 581-810 limits assumed): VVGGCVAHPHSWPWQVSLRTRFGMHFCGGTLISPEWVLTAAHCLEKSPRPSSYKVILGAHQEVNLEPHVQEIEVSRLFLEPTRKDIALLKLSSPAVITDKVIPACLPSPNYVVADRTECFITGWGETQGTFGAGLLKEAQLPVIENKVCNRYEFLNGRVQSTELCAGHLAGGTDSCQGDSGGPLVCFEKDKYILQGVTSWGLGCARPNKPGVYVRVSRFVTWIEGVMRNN
# Chain of Coagulation factor IX (P00740 47-191 limits assumed): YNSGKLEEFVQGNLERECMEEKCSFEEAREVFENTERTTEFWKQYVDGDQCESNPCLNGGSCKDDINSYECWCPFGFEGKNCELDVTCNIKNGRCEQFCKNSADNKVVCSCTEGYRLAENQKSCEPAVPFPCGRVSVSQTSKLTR
# Chain of Coagulation factor IX (P00740 227-461 limits assumed): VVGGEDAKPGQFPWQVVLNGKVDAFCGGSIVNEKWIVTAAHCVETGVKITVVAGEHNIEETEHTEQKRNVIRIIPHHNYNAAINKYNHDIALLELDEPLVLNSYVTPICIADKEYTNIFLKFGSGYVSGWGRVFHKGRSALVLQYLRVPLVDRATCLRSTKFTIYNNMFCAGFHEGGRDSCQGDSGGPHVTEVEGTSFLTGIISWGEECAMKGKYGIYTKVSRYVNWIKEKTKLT
smiles,measurement,setting,value
COC(=O)Nc1ccc2c(c1)NC(=O)CC/C=C/C[C@H](NC(=O)/C=C/c1cccc(Cl)c1)c1nc-2c[nH]1,half-life,[1],32 min
same,half-life,[2],45 min
same,Papp A→B,[3],< 1.5 ×10⁻⁶ cm/s
same,AUC,[4],0.027 µM·h
same,clearance,[5],44 mL/min/kg
same,Vd,[6],3.2 L/kg
same,half-life,[7],84 min
same,bioavailability,[8],2%
same,Papp B→A,[9],32.4 ×10⁻⁶ cm/s
[2H][C@]1(c2c(F)ccc(Cl)c2F)CCN([C@H]2C/C=C/CCC(=O)Nc3cc(NC(=O)OC)ccc3-c3nc2[nH]c3Cl)C(=O)O1,half-life,[1],16 min
same,half-life,[2],31 min
COC(=O)Nc1ccc(-c2nc([C@H](Cc3ccccc3)NC(=O)NCc3cccc(Cl)c3)[nH]c2Cl)cc1,Ki,Coagulation factor XI,422 nM
COC(=O)Nc1ccc2c(c1)NC(=O)CC/C=C/C[C@H](N1CCC(c3cccc(Cl)c3)NC1=O)c1nc-2c[nH]1 (some centres not stated),half-life,[1],35 min
same,half-life,[2],18 min
COC(=O)Nc1ccc2c(c1)NC(=O)CC/C=C/C[C@H](N1CC[C@H](c3cccc(Cl)c3)OC1=O)c1nc-2c[nH]1,AUC,[4],0.523 µM·h
same,clearance,[10],40 mL/min/kg
same,Vd,[11],1.3 L/kg
same,half-life,[12],48 min
same,bioavailability,[13],59%
COC(=O)Nc1ccc2c(c1)NC(=O)CC/C=C/C[C@H](N1CC[C@H](c3cccc(Cl)c3)CC1=O)c1nc-2c[nH]1,half-life,[1],6 min
same,half-life,[2],5 min
same,Papp A→B,[3],4.6 ×10⁻⁶ cm/s
same,AUC,[4],0.031 µM·h
same,clearance,[14],188 mL/min/kg
same,Vd,[15],4.6 L/kg
same,half-life,[16],30 min
same,bioavailability,[17],15%
same,Ki,Coagulation factor VII,4.85 µM
same,Ki,Coagulation factor IX,> 27.1 µM
same,Ki,Coagulation factor X,> 9 µM
same,Ki,Coagulation factor XII,> 3.05 µM
same,Ki,Prothrombin,> 13.3 µM
same,Ki,Trypsin,> 6.26 µM
same,Ki,[18],> 7.16 µM
same,Ki,Plasminogen,> 15.2 µM
same,Ki,[19],> 6.15 µM
same,Ki,[20],> 15.1 µM
same,Papp B→A,[9],30.9 ×10⁻⁶ cm/s
COC(=O)Nc1ccc2c(c1)NC(=O)CC/C=C/C[C@H](N1CC[C@H](c3cccc(Cl)c3)OC1=O)c1nc-2c(Cl)[nH]1,half-life,[1],11 min
same,half-life,[2],14 min
COC(=O)Nc1ccc2c(c1)NC(=O)CC/C=C/C[C@H](N1CCN(c3cccc(Cl)c3)CC1=O)c1nc-2c[nH]1,half-life,[1],15 min
COC(=O)Nc1ccc2c(c1)NC(=O)CC/C=C/C[C@H](NC(=O)/C=C/c1cc(Cl)ccc1-n1cnnn1)c1nc-2c[nH]1,half-life,[1],41 min
same,half-life,[2],39 min
same,Papp A→B,[3],< 1.5 ×10⁻⁶ cm/s
same,AUC,[4],0.011 µM·h
same,clearance,[21],28 mL/min/kg
same,Vd,[22],0.7 L/kg
same,half-life,[23],42 min
same,bioavailability,[24],0.8%
same,Papp B→A,[9],5.8 ×10⁻⁶ cm/s
COC(=O)Nc1ccc2c(c1)NC(=O)CC/C=C/C[C@H](N1CC[C@H](c3cc(Cl)ccc3F)OC1=O)c1nc-2c(Cl)[nH]1,half-life,[1],5 min
same,half-life,[2],18 min
COC(=O)Nc1ccc2c(c1)NC(=O)CC/C=C/C[C@H](N1CCC(c3c(F)ccc(Cl)c3F)NC1=O)c1nc-2c[nH]1 (some centres not stated),half-life,[1],41 min
same,half-life,[2],26 min
COC(=O)Nc1ccc2c(c1)NC(=O)CC/C=C/C[C@H](N1CC[C@H](c3cc(Cl)ccc3C(F)(F)F)OC1=O)c1nc-2c(Cl)[nH]1,half-life,[1],18 min
same,half-life,[2],49 min
COC(=O)Nc1ccc2c(c1)NC(=O)CC/C=C/C[C@H](N1CC[C@H](c3c(F)ccc(Cl)c3F)OC1=O)c1nc-2c(Cl)[nH]1,half-life,[1],9 min
same,half-life,[2],22 min
COC(=O)Nc1ccc(-c2nc([C@H](Cc3ccccc3)NC(=O)CCc3cccc(Cl)c3)[nH]c2Cl)cc1,Ki,Coagulation factor XI,871 nM
COC(=O)Nc1ccc(-c2cn3c(n2)C(Cc2ccccc2)N(C(=O)/C=C/c2cc(Cl)ccc2-n2cnnn2)CCC3)cc1 (configuration not stated),Ki,Coagulation factor XI,> 13300 nM
COC(=O)Nc1ccc(-c2nc([C@H](Cc3ccccc3)N(C)C(=O)/C=C/c3cc(Cl)ccc3-n3cnnn3)[nH]c2Cl)cc1,Ki,Coagulation factor XI,189 nM
COC(=O)Nc1ccc2c(c1)NC(=O)CC/C=C/C[C@H](N1CC[C@H](c3c(F)ccc(Cl)c3F)CC1=O)c1nc-2c[nH]1,half-life,[1],9 min
same,half-life,[2],7 min
COC(=O)Nc1ccc(-c2nc([C@H](Cc3ccccc3)N3CCC(c4cccc(Cl)c4)NC3=O)[nH]c2Cl)cc1 (some centres not stated),Ki,Coagulation factor XI,175 nM
COC(=O)Nc1ccc(-c2c[nH]c([C@@H]3[C@@H](c4ccccc4)CCN3C(=O)/C=C/c3cc(Cl)ccc3-n3cnnn3)n2)cc1,Ki,Coagulation factor XI,372 nM
COC(=O)Nc1ccc2c(c1)NC(=O)CC/C=C/C[C@H](N1CC[C@H](c3c(F)ccc(Cl)c3F)OC1=O)c1nc-2c[nH]1,half-life,[1],8 min
same,half-life,[2],15 min
